Bioassay records deposited in PubChem BioAssay by Sanford-Burnham Center for Chemical Genomics.
NadD inh = blocks S. aureus nicotinate mononucleotide adenylyltransferase; hit rate 0.78% among 360,000; inhibition, % at 20 µM; purified NadD enzyme, colorimetric absorbance read-out; AID 602399; in the data active means inhibition above about 26%
STEP inh = STEP (human) phosphatase inhibition. recombinant STEP, OMFP fluorogenic substrate, fluorescence. P54829. hit rate 0.25% among 360,000. inhibition, % at 20 µM;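 active means inhibition at 20 µM, scaled per plate between control wells, above about 37%, limit read from the data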
Target sequence (P54829 whole entry, looked up): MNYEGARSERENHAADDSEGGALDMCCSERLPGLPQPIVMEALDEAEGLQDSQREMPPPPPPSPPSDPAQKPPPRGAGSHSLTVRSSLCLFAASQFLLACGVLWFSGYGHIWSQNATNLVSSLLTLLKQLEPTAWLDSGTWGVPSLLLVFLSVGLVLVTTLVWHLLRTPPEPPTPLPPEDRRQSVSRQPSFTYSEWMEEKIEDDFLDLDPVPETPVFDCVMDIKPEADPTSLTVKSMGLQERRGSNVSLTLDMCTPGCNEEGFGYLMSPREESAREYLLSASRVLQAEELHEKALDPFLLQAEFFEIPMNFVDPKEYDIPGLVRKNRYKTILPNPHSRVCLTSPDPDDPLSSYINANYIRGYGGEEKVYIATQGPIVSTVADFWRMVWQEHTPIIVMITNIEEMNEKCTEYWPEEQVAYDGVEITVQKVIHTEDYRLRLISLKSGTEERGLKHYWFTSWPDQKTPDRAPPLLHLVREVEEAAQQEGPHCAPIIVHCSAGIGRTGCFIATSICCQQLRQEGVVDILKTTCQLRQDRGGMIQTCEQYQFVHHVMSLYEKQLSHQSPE
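Assay system: isolated STEP enzyme / Timing: 20 min at room temperature, dark / Doses: 20 µM, 1% DMSO / Technique: fluorescence intensity, excitation 480 nm, emission 540 nm / Reagent: fluorogenic phosphatase substrate OMFP at 25 µM final / Measure: percent inhibition scaled to no-enzyme and uninhibited-enzyme controls, plate-pattern corrected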
Scp-1 inhibitor = blocks human Scp-1 phosphatase activity; Q9GZU7; Recombinant Scp1, phosphopeptide, malachite green phosphate absorbance; inhibition, % at 20 µM; hit rate 0.88% among 340,000;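 active means inhibition above about 50% at 20 µM, limit read from the data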
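assay system = SCP-1 phosphatase catalytic domain, residues 76-261 | buffer or medium = 50 mM Tris acetate pH 5.5, 0.005% Tween-20, 10 mM MgCl2 | incubation = enzyme reaction 45 min at room temperature, colour 5 min, stabilisation 30 min | signal = Phosphate-binding colour reagent, absorbance read at 630 nm | measure = % inhibition at 20 µM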
SUMO1-SIM PPI = alters human SUMO1 binding to SIM partners. P63165. inhibition, % at 20 µM. hit rate 0.33% among 360,000. SUMO1 binding to a labelled peptide, TR-FRET, 1 h; in the data active means inhibition above about 37%
Target sequence (P63165 whole entry, looked up): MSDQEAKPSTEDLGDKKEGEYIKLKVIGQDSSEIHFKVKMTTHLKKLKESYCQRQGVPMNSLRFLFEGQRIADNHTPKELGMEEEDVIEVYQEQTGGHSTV
LMPTP block = blocks human LMPTP phosphatase; recombinant LMPTP-A, OMFP fluorogenic substrate, fluorescence intensity; P24666; AID 651560; inhibition, % at 20 µM; hit rate 0.22% among 360,000;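 active means compounds that cut the enzyme signal by at least half of the control window in the single-dose screen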
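Test system: LMPTP-A phosphatase enzyme; input: 0.625 nM LMPTP-A final; reagent: OMFP substrate, 400 µM final; compound dosing: 20 µM single dose, 3% DMSO; incubation: 50 min dark incubation at room temperature; measured by: endpoint fluorescence intensity from OMFP dephosphorylation; measure: % inhibition relative to no-enzyme and uninhibited control wells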
DNMT1 block = DNMT1 (human) enzyme inhibition | P26358 | DNMT1 molecular beacon, Hinp1I cleavage, fluorescence | inhibition (reported as % activation of signal), % at 10 µM | hit rate 0.83% among 360,000 | AID 588458; in the data active means inhibition above about 50%
Scp1 confirm = confirmation of human Scp-1 phosphatase inhibitors; shares compounds with Scp-1 inhibitor; recombinant SCP-1 catalytic domain, phosphate release, malachite green absorbance; inhibition, % at 20 µM; hit rate 61% among 2,500; AID 540281
MG interference = interferes with malachite green readout, flagging false Scp-1 hits; shares compounds with Scp-1 inhibitor; apparent inhibition (interference), % at 20 µM; Colorimetric interference counterscreen, malachite green absorbance 630 nm; 2,500 tested, under 10 active;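 further: compounds added after enzyme reaction finished so only phosphate colour detection is probed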
Scp1 DSF = Scp-1 (human) binding by thermal shift; AID 540329; hit rate 25% among 1,500; Recombinant SCP1, Sypro Orange thermal shift Tm; thermal shift relative to vanadate control, % at 40 µM; shares compounds with Scp-1 inhibitor;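 active means substances whose mean melting-temperature shift, as a percentage of the reference inhibitor's shift, reaches about 5.3%, limit read from the data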
Hits are given with their value; - = inactive; . = no result shown. In the library only some 2.4% were active in any assay of this set; here they are far more common.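 How the source made its calls, unless noted: active means inhibition of at least 30% at 20 µM; inactive means the rest.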

SMILES | NadD inh | STEP inh | Scp-1 inhibitor | SUMO1-SIM PPI | LMPTP block | DNMT1 block | Scp1 confirm | MG interference | Scp1 DSF
S=c1[nH]nc(-c2ccccc2Cl)n1/N=C/C=C/c1ccco1 | - | - | - | - | - | - | . | . | .
Cn1c(O)c(N=NC(=O)CNC(=O)/C=C/c2ccccc2)c2ccccc21 | - | - | - | - | - | - | . | . | .
COc1ccc2nc(Nc3nc(CSc4nnnn4-c4ccccc4)cc(=O)[nH]3)nc(C)c2c1 | - | - | 83 | - | - | - | - | - | .
O=C(CSc1nc2sc3c(c2c(=O)n1-c1ccccc1)CCCC3)N/N=C/c1ccc(C(=O)O)cc1 | - | - | 51 | - | - | - | 38 | - | -
COc1cc2c(cc1OC)C1(Nc3c-2c(C)nn3-c2ccccc2)C(=O)Nc2ccccc21 (stereo not given) | - | - | - | - | - | - | . | . | .
Cc1ccc(S(=O)(=O)N(C)c2ccc(C(=O)Nc3c(C)n(C)n(-c4ccccc4)c3=O)cc2)cc1 | - | - | - | - | - | - | . | . | .
Cn1c(=O)[nH]c2ccc([N+](=O)[O-])nc21 | - | - | - | - | - | - | . | . | .
Cc1ccc(S(=O)(=O)c2n[nH]n3c2nc(=O)c2ccccc23)cc1 | - | - | - | - | - | - | . | . | .
Cc1c(C(=O)OCC[N+]2(C)CCCCC2)oc2ccccc12 | - | - | 89 | - | - | - | - | - | .
O=S(=O)(c1cccc2cnccc12)N1CCNCC1 | - | - | 59.5 | - | - | - | - | - | .
CCOC(=O)C1=C(COC(=O)CNS(=O)(=O)c2ccc(C)c(C)c2)NC(=O)NC1C (stereo not given) | - | - | . | - | - | - | . | . | .
Cn1c(NC(=O)/C=C/c2ccccc2)cc(=O)n(C)c1=O | - | - | - | - | - | - | - | - | .
CC(=O)Nc1ccc(NC(=O)c2ccc(OCc3c(C)noc3C)cc2)cc1 | - | - | 58.7 | - | - | - | - | - | .
C[C@H](CO)N1C[C@H](C)[C@@H](CN(C)Cc2ccccc2)Oc2c(NS(=O)(=O)c3cn(C)cn3)cccc2C1=O | - | - | 68.9 | - | - | - | - | - | .
CCSc1nc2c([nH]1)c(=O)n(C)c(=S)n2C | - | - | 61.0 | - | - | - | 75.5 | - | -
COCCn1c(=N)c(C(=O)NCCc2ccccc2)cc2c(=O)n3cccc(C)c3nc21 | - | - | - | - | - | - | . | . | .
O=C1NC(=S)N/C1=C\c1ccccc1OCc1ccc(C(=O)O)cc1 | - | - | - | - | - | - | . | . | .
COc1ccc(CNC(=O)C2CCCN(S(=O)(=O)N3CCC(C)CC3)C2)c(OC)c1 (stereo not given) | - | - | 69 | - | - | - | - | - | .
CC(C)(C)S(=O)N1Cc2cc(C(=O)O)nc(-c3cccc(-c4cc5ccccc5o4)c3)c2[C@H]1CCO (stereo not given in full) | - | - | . | - | - | - | . | . | .
COc1cc2c(cc1NC(=O)CSc1nc3ccccc3[nH]1)oc1ccccc12 | - | - | 72 | - | - | - | 42 | - | -
Cc1cc(C=O)c(C)n1-c1cccc(C(=O)O)c1 | - | - | 52.9 | - | - | - | 52.2 | - | -
CSCCC(C(=O)NC(C)(C)C)n1c(-c2ccc(C)cc2)nc2ccccc21 (stereo not given) | . | . | . | - | - | . | . | . | .
COc1ccc(CCN2CC(C(=O)OC(C)C(=O)Nc3cccc(Cl)c3)CC2=O)cc1OC (stereo not given) | - | - | - | - | - | - | - | - | .
Cn1c(=O)c(=O)n(C)c2cc(S(=O)(=O)N3CCCC3C(=O)NCc3cccnc3)ccc21 (stereo not given) | - | - | - | - | - | - | - | - | .
Cc1cc(OC(=O)c2ccc(S(=O)(=O)N(C)C)cc2)c([N+](=O)[O-])c(=O)[nH]1 | - | - | - | - | - | - | . | . | .
SMILES | NadD inh | STEP inh | Scp-1 inhibitor | SUMO1-SIM PPI | LMPTP block | DNMT1 block | Scp1 confirm | MG interference | Scp1 DSF
O=C(COC(=O)CCCC1=NS(=O)(=O)c2ccccc2N1)Nc1ccc(Br)cc1 | - | - | 51 | - | - | - | - | - | .
Cc1cc(C)c(S(=O)(=O)NCCSCc2ccco2)c(C)c1 | - | - | 53.3 | - | - | - | - | - | .
COCCNC(=O)C(NC(=O)C1CCC(C)CC1)C(C)C (stereo not given) | - | - | - | - | - | - | . | . | .
CCOc1ccc(C(=O)N[C@H](C(=O)Nc2ccccc2OC)C(C)C)cc1 | - | - | - | - | - | - | . | . | .
CCOc1ccc(CNC(=O)Cn2nc(C)c3c(C)n(-c4ccc(C)cc4)nc3c2=O)cc1 | - | - | 85.3 | - | - | - | 62.3 | - | -
Cn1c(NC(=O)CCc2ccccc2)cc(=O)n(C)c1=O | - | - | - | - | - | - | - | - | .
Cc1ccc(Cn2c(C(CO)Nc3nc(-c4ccc(F)cc4)cs3)nc3ccccc32)cc1 (stereo not given) | - | - | - | - | - | - | . | . | .
CC(=O)OC1C2CCC1C([N+]1(C)CCCCC1)CC2 (stereo not given) | - | - | 94 | - | - | - | 95 | - | -
CC1Cc2ccccc2N1S(=O)(=O)c1cccc(C(=O)NCCCn2ccnc2)c1 (stereo not given) | - | - | - | - | - | - | . | . | .
CC[n+]1c(/C=C/Nc2ccccc2)sc2ccccc21 | - | - | 109.2 | - | - | - | - | - | .
CNC(=S)N1CCN(c2nc3ccccc3s2)CC1 | - | - | - | - | - | - | . | . | .
O=C(O)CN1C(=O)/C(=C2\SC(=S)N(C(Cc3ccccc3)C(=O)O)C2=O)c2ccccc21 (stereo not given) | - | - | - | - | - | - | . | . | .
Cn1c(NNC(=O)C(c2ccccc2)c2ccccc2)cc(=O)n(C)c1=O | - | - | - | - | - | - | . | . | .
COc1ccc(C(=O)Nc2sc(C)c(C)c2CN2CC(C)OC(C)C2)cc1 (stereo not given) | - | - | - | - | - | - | . | . | .
O=C(Nc1ccc2c(c1)C(=O)c1ccccc1-2)c1ccccc1 | - | - | - | - | - | - | . | . | .
